CC50, Activity and EC50 data for twelve compounds are collected here from ChEMBL document CHEMBL1156068, “Synthesis, pharmacological and antiviral activity of 1,3-thiazepine derivatives” (Eur J Med Chem, 2009).

A short description of data set [1]: Cytotoxicity against human MT4 cells assessed as reduction of cell viability after 96 hrs by MTT assay. Type of data set: cell-based. The essentials:
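Exponentially growing, mock-infected MT-4 cells were seeded at 1×10^5 cells mL-1 in RPMI-1640 with 10% FCS and penicillin/streptomycin, with serial compound dilutions. Incubated 96 h at 37 °C, 5% CO2, then viability read by MTT. CC50 is the concentration reducing viability by 50%.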

The test system of a further data set is Vaccinia virus. The experiment in a line: Antiviral activity against Vaccinia virus infected in african green monkey Vero76 cells after 3 days by plaque reduction assay. It counts as functional, organism-based. Particulars: Orthopoxvirus vaccinia; Vero 76.
Another data set deals with Coxsackievirus B2. As to the kind of experiment: Antiviral activity against Coxsackie virus B2 infected in african green monkey Vero76 cells after 3 days by plaque reduction assay. Type of data set: functional, organism-based. Particulars: Vero 76. A digest of the protocol: (§1)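 Vero 76 monolayers (2×10^5 cells/well, overnight) infected to give 50–100 PFU/well. Unadsorbed virus removed, then DMEM with 1% FCS, 0.75% methylcellulose and serial compound dilutions added. Incubated at 37 °C for 3 days (CVB-2, HSV-1) or 5 days (RSV). Fixed and stained with 50% ethanol/0.8% crystal violet in PBS; plaques counted.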
On the technique in general: Plaque reduction counts the foci of infection that form in a cell layer.

In data set [2] the test system is Vesicular stomatitis virus. As to the kind of experiment: Antiviral activity against Vesicular stomatitis virus infected in african green monkey Vero76 cells after 2 days by plaque reduction assay. It counts as functional, organism-based. The conditions noted are these: Vero 76.
Data set [3] relates to Mammalian orthoreovirus 1. The experiment in a line: Antiviral activity against Reo virus type-1 infected in BHK-21 cells assessed as protection against virus induced cytopathogenicity after 3 to 4 days by MTT assay. It counts as functional, organism-based. A digest of the protocol:
(§2)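 Monolayers were grown overnight at 37 °C, 5% CO2: MDBK at 3×10^4 cells/well, BHK at 5×10^4 cells/well. Cells infected at m.o.i. 0.01. After 1 h, serial compound dilutions added in MEM with 1% FCS. Viability read by MTT after 3–4 days at 37 °C. EC50 is the concentration giving 50% protection from cytopathogenicity.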
In general terms: Cytopathic effects are the visible damage that an infection or toxin causes in cultured cells.

For data set [4], the system named is Bovine viral diarrhea virus 1. The experiment in a line: Antiviral activity against Bovine viral diarrhea virus infected in MDBK cells assessed as protection against virus induced cytopathogenicity after 3 to 4 days by MTT assay. Type of data set: functional, organism-based. The essentials: as §2
The subject of a further data set is Yellow fever virus. As to the kind of experiment: Antiviral activity against Yellow fever virus infected in BHK-21 cells assessed as protection against virus induced cytopathogenicity after 3 to 4 days by MTT assay. Type of data set: functional, organism-based. The essentials:
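BHK cells were seeded at 5 × 10^4 per well and grown overnight to monolayers, then infected at m.o.i. 0.01 in serum-free medium. One hour later, MEM Earle's with 1% FCS (final) and serial compound dilutions were added. After 3–4 days at 37 °C, viability was read by MTT. EC50 is the concentration giving 50% protection from virus-induced cytopathogenicity.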

A further data set relates to Poliovirus 1. The experiment in a line: Antiviral activity against Poliovirus type 1 Sabin infected in african green monkey Vero76 cells after 2 days by plaque reduction assay. Type of data set: functional, cell-based. The conditions noted are these: Vero 76.
The subject of data set [5] is Human immunodeficiency virus 1. The experiment in a line: Antiviral activity against wild type HIV1 3B infected in human MT4 cells assessed as protection against virus induced cytopathogenicity after 4 days by MTT assay. Type of data set: functional, organism-based. Particulars: Human immunodeficiency virus 1, 3B, MT4, 96 h. A digest of the protocol:
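MT-4 cells (1×10^4/well) in RPMI with serial compound dilutions were infected with HIV-1 (100 CCID50; m.o.i. 0.01). After 4 days, viability was measured by MTT. EC50 is the concentration giving 50% protection from virus-induced cytopathogenicity. Compounds were prepared as 100 mM DMSO stocks diluted in medium.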

For data set [6], the system named is Respiratory syncytial virus. The experiment in a line: Antiviral activity against Respiratory syncytial virus infected in african green monkey Vero76 cells after 5 days by plaque reduction assay. Type of data set: functional, organism-based. Particulars: Vero 76. A digest of the protocol:
as §1

For the next data set, the system named is Human alphaherpesvirus 1. As to the kind of experiment: Antiviral activity against HSV1 infected in african green monkey Vero76 cells after 3 days by plaque reduction assay. Type of data set: functional, organism-based. Particulars: Vero 76. The essentials: as §1

Calls of active or inactive are those of the source. The rule behind the calls is not given here. Bounds are passed on as bounds.

One may read the CC50 as the concentration at which the toxic effect on the cells reaches its halfway point. The term EC50 denotes the concentration giving half of the maximal effect. Regarding `CC1=CC2C(C(C)C)CC1C1C(=O)N(N3CCCCS/C3=N\Cc3ccccc3)C(=O)C21` (configuration not stated), the CC50 at 96 h in data set [1] turned out to be 47 µM. The outcome (with Vaccinia virus; in the data set with Coxsackievirus B2; in data set [2]; in data set [3]; in [4]; in the data set with Yellow fever virus) was inactive. Further, the outcome (in the data set with Poliovirus 1; in [6]; with Human alphaherpesvirus 1) was inactive. The concentration giving a half-maximal response (EC50) in [5] was over 47 µM.
With `CC1=CC2C(C(C)C)CC1C1C(=O)N(NC(=S)Nc3ccc(Cl)c(Cl)c3)C(=O)C21` (configuration not stated), the CC50 at 96 h in data set [1] stood at 41 µM. Further, the result (in the data set with Vaccinia virus; in the data set on Coxsackievirus B2; in data set [2]; in data set [3]; in data set [4]; in the data set on Yellow fever virus) was inactive. Moreover, the outcome (with Poliovirus 1; in [6]; in the data set on Human alphaherpesvirus 1) was inactive. Further, the EC50 in [5] was over 41 µM.
For `CC(C)C12C=CC(C)(CC1)C1C(=O)N(N3CCCCS/C3=N\c3ccc(F)cc3)C(=O)C12` (configuration not stated), the CC50 at 96 h in data set [1] stood at 86 µM. The result (in the data set on Vaccinia virus; with Coxsackievirus B2; in [2]; in data set [3]; in data set [4]; in the data set with Yellow fever virus) was inactive. Besides, the outcome (in the data set on Poliovirus 1; in [6]; in the data set on Human alphaherpesvirus 1) was inactive. In addition, the 50% effective concentration (EC50) in data set [5] was over 86 µM.
In the case of `CC1=CC2C(C(C)C)CC1C1C(=O)N(NC(=S)Nc3ccc(I)cc3)C(=O)C21` (configuration not stated), the CC50 at 96 h in [1] stood at 45 µM. Moreover, the outcome (in the data set on Vaccinia virus; with Coxsackievirus B2; in [2]; in [3]; in [4]; in the data set on Yellow fever virus) was inactive. Moreover, the result (with Poliovirus 1; in [6]; with Human alphaherpesvirus 1) was inactive. The concentration for a half-maximal effect (EC50) in data set [5] was over 45 µM.
Regarding `CC(C)C12C=CC(C)(CC1)C1C(=O)N(N3CCCCS/C3=N\c3ccc(Cl)cc3)C(=O)C12` (configuration not stated), the 50% cytotoxic concentration (CC50) at 96 h in [1] was found to be 32 µM. Moreover, the result (with Vaccinia virus; with Coxsackievirus B2; in [2]; in data set [3]; in [4]; in the data set with Yellow fever virus) was inactive. Further, the outcome (in the data set with Poliovirus 1; in data set [6]; with Human alphaherpesvirus 1) was inactive. Moreover, the EC50 in data set [5] was over 32 µM.
`CC1=CC2C(C(C)C)CC1C1C(=O)N(N3CCCCS/C3=N\c3ccc(F)cc3)C(=O)C21` (configuration not stated): the CC50 at 96 h in data set [1] was 49 µM. The outcome (in the data set with Vaccinia virus; in the data set with Coxsackievirus B2; in [2]; in [3]; in data set [4]; in the data set with Yellow fever virus) was inactive. Further, the outcome (in the data set with Poliovirus 1; in data set [6]; with Human alphaherpesvirus 1) was inactive. In addition, the EC50 in data set [5] is over 49 µM.
`CC1=CC2C(C(C)C)CC1C1C(=O)N(NC(=S)Nc3ccc(Cl)cc3)C(=O)C21` (configuration not stated): the CC50 at 96 h in data set [1] was found to be 45 µM. Moreover, the result (in the data set on Vaccinia virus; in the data set on Coxsackievirus B2; in [2]; in data set [3]; in data set [4]; in the data set with Yellow fever virus) was inactive. For the same compound, the outcome (in the data set on Poliovirus 1; in [6]; with Human alphaherpesvirus 1) was inactive. For the same compound, in data set [5], the EC50 is over 45 µM.
For the compound `CC1=CC2C(C(C)C)CC1C1C(=O)N(NC(=S)NCc3ccccc3)C(=O)C21` (configuration not stated), the CC50 at 96 h in [1] stood at 54 µM. Moreover, the outcome (in the data set on Vaccinia virus; in the data set on Coxsackievirus B2; in data set [2]; in data set [3]; in the data set on Poliovirus 1; in data set [6]) was inactive. Also, the outcome in the data set with Human alphaherpesvirus 1 was inactive. The concentration giving a half-maximal response (EC50) in data set [4] (Bovine viral diarrhea virus isolates and strains) was 52 µM; in the data set on Yellow fever virus it was 41 µM; in [5], 30 µM.
For the compound `CC(C)C12C=CC(C)(CC1)C1C(=O)N(N3CCCCS/C3=N\Cc3ccccc3)C(=O)C12` (configuration not stated), in [1], the 50% cytotoxic concentration (CC50) at 96 h was over 100 µM. The outcome (in the data set on Vaccinia virus; in the data set on Coxsackievirus B2; in [2]; in data set [3]; in data set [4]; in the data set on Yellow fever virus) was inactive. The outcome (in the data set on Poliovirus 1; in [6]; in the data set with Human alphaherpesvirus 1) was inactive. Further, the concentration for a half-maximal effect (EC50) in data set [5] was over 100 µM.
Take `CC1=CC2C(C(C)C)CC1C1C(=O)N(NC(=S)Nc3ccc(F)cc3)C(=O)C21` (configuration not stated): the CC50 at 96 h in data set [1] is 69 µM. Moreover, the result (with Vaccinia virus; in the data set on Coxsackievirus B2; in [2]; in data set [3]; in data set [4]; in the data set with Yellow fever virus) was inactive. In addition, the result (in the data set on Poliovirus 1; in data set [6]; in the data set on Human alphaherpesvirus 1) was inactive. Moreover, in data set [5], the EC50 is over 69 µM.
As for `CC(C)C12C=CC(C)(CC1)C1C(=O)N(N3CCCCS/C3=N\c3ccc(I)cc3)C(=O)C12` (configuration not stated), in [1], the CC50 at 96 h was 59 µM. The result (with Vaccinia virus; with Coxsackievirus B2; in data set [2]; in data set [3]; in data set [4]; in the data set with Yellow fever virus) was inactive. The result (in the data set with Poliovirus 1; in data set [6]; with Human alphaherpesvirus 1) was inactive. Besides, the concentration giving a half-maximal response (EC50) in [5] was over 59 µM.
On to `CC(C)C12C=CC(C)(CC1)C1C(=O)N(NC(=S)Nc3ccc(I)cc3)C(=O)C12` (configuration not stated), for which the CC50 at 96 h in [1] is over 100 µM. In addition, the outcome (with Vaccinia virus; in the data set on Coxsackievirus B2; in data set [2]; in data set [3]; in data set [4]; in the data set on Yellow fever virus) was inactive. Further, the outcome (in the data set with Poliovirus 1; in data set [6]; in the data set on Human alphaherpesvirus 1) was inactive. Also, the EC50 in data set [5] was over 100 µM.
